The source of these data is ChEMBL document CHEMBL1795256, “Synthesis and biological evaluation of novel aliphatic amido-quaternary ammonium salts for anticancer chemotherapy: part I” (2011).

Assay [1] deals with NCI-H23. Nature of the assay: Growth inhibition of human NCI-H23 cells by sulforhodamine B assay. Format: functional.
Assay [2] has as its system ACHN. Put plainly: Growth inhibition of human ACHN cells by sulforhodamine B assay. Format: functional.
In assay [3] the test system is HCT-15. Put plainly: Growth inhibition of human HCT15 cells by sulforhodamine B assay. Format: functional.
The subject of assay [4] is MDA-MB-231. Nature of the assay: Growth inhibition of human MDA-MB-231 cells by sulforhodamine B assay. Format: functional.
For assay [5], the system named is PC-3. Nature of the assay: Growth inhibition of human PC3 cells by sulforhodamine B assay. The assay is classed as functional.
Assay [6] has as its system NUGC-3. Put plainly: Growth inhibition of human NUGC3 cells by sulforhodamine B assay. The assay is classed as functional.
In assay [7] the target is Rho-related GTP-binding protein RhoB (Homo sapiens) (UniProt P62745). Put plainly: Transactivation of RhoB expressed in human HeLa cells at 5 uM by dual renilla/firefly luciferase reporter assay. The assay is classed as cell-based. The method, boiled down: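 HeLa cells at 75–90% confluence were transiently cotransfected with a pGL2 firefly luciferase plasmid driven by the RhoB promoter (empty pGL2 vector as comparison) plus pRL-SV40 Renilla luciferase. Luciferase activity was measured after compound exposure in a dual-luciferase reporter read-out.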

The structures appear in SMILES notation. Activity calls are given as the source filed them. No cut-off for these calls is given here.

Sequence of Rho-related GTP-binding protein RhoB (Homo sapiens) (P62745 whole entry): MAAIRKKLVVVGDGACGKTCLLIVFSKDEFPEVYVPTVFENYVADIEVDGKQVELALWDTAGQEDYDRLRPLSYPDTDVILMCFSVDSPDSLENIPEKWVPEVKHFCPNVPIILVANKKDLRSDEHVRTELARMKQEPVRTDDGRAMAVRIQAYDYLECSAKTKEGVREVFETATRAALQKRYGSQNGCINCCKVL

Take `C=CC[N+]1(C)CCN(C(=O)CCCCCCCCCCCCCCC)CC1`: the GI50 entry in assay [1], in assay [2], in assay [3], in assay [4], in assay [5] and in assay [6] was “inactive” throughout. Also, in assay [7], the result was Active.
Take `CCCCCCCCCCCCCCCCCCCCCC(=O)N1CC[N+](C)(Cc2ccccc2)CC1`: the GI50 in assay [1] came to 2950 nM; in assay [2] it was 4740 nM; in assay [3], 2530 nM; in assay [4] it was 1980 nM; in assay [5], 1240 nM; in assay [6] it was 1900 nM.
Consider `CCCCCCCCCCCCCCCCCCCC(=O)N1CC[N+](C)(C)CC1`, for which the 50% growth inhibitory concentration (GI50) in assay [1] was 1740 nM; in assay [2] it was 1390 nM; in assay [3], 540 nM; in assay [4] it was 1630 nM; in assay [5], 310 nM; in assay [6], 420 nM. The result in assay [7] was Active.
Consider `CCCCCCCCCCCCCCCCCCCCCC(=O)N1CC[N+](C)(CC)CC1`, for which the concentration for 50% growth inhibition (GI50) in assay [1] was 2600 nM; in assay [2] it was 1900 nM; in assay [3], 1690 nM; in assay [4] it was 2010 nM; in assay [5], 850 nM; in assay [6], 1220 nM.
Consider `CCCCCCCCCCCCCCCC(=O)N1CC[N+](C)(CC)CC1`, for which the GI50 in assay [1] turned out to be 3650 nM; in assay [2], 1890 nM; in assay [3] it was 1800 nM; in assay [4], 2050 nM; in assay [5], 800 nM; in assay [6], 580 nM.
Turning to `C=CC[N+]1(CC)CCN(C(=O)CCCCCCCCCCCCCCCCCCCCC)CC1`, the concentration for 50% growth inhibition (GI50) in assay [1] stood at 3940 nM; in assay [2] it was 3380 nM; in assay [3], 2780 nM; in assay [4], 2530 nM; in assay [5], 1470 nM; in assay [6] it was 1540 nM. Moreover, the outcome in assay [7] was Active.
Regarding `CCCCCCCCCCCCCCCC(=O)N1CC[N+](C)(C)CC1`, the GI50 in assay [1] turned out to be 2340 nM; in assay [2], 1040 nM; in assay [3], 580 nM; in assay [4], 1440 nM; in assay [5] it was 480 nM; in assay [6], 290 nM. Moreover, the result in assay [7] was Active.
Turning to `CCCCCCCCCCCCCC(=O)N1CC[N+](C)(C)CC1`, the concentration for 50% growth inhibition (GI50) in assay [1] was found to be 1580 nM; in assay [2], 1010 nM; in assay [3], 850 nM; in assay [4] it was 890 nM; in assay [5], 290 nM; in assay [6], 560 nM. Further, the outcome in assay [7] was Active.
As for `CCCCCCCCCCCC(=O)N1CC[N+](C)(C)CC1`, the GI50 entry in assay [1], in assay [2] and in assay [3] was “inactive” each time. The GI50 in assay [4] was determined as 3530 nM; in assay [5], 580 nM; in assay [6], 1730 nM. Besides, the outcome in assay [7] was inactive.
As for `CCCCCCCCCC(=O)N1CC[N+](C)(C)CC1`, the GI50 entry in assay [1], in assay [2], in assay [3], in assay [4], in assay [5] and in assay [6] was “inactive” throughout. Besides, in assay [7], the outcome was inactive.
Turning to `CCCCCCCCCCCCCCCC(=O)N1CC[N+](C)(Cc2ccccc2)CC1`, the GI50 in assay [1] worked out at 2050 nM; in assay [2], 1980 nM; in assay [3] it was 5060 nM; in assay [4] it was 1450 nM; in assay [5], 510 nM; in assay [6], 1000 nM.
On to `CCCCCCCCCCCCCCCCCCCCCCCC(=O)N1CC[N+](C)(C)CC1`, for which the GI50 entry in assay [1], in assay [2], in assay [3], in assay [4] and in assay [6] was “inactive” each time. This molecule gave a 50% growth inhibitory concentration (GI50) in assay [5] of 4790 nM. The outcome in assay [7] was inactive.
Turning to `CCCCCCCCCCCCCCCCCCOP(=O)([O-])OC1CC[N+](C)(C)CC1` [PERIFOSINE], the GI50 amounted to 4210 nM in assay [1]; 4560 nM in assay [2]; 1250 nM in assay [3]; 2860 nM in assay [4]; 440 nM in assay [5]; 540 nM in assay [6].
Take `C=CC[N+]1(C)CCN(C(=O)CCCCCCCCCCCCCCCCCCCCC)CC1`: the GI50 in assay [1] amounted to 3070 nM; in assay [2], 2370 nM; in assay [3], 2130 nM; in assay [4] it was 3160 nM; in assay [5], 960 nM; in assay [6], 1530 nM.
Regarding `CCCCCCCCCCCCCCCCCCCCCC(=O)N1CC[N+](C)(C)CC1`, the GI50 in assay [1] amounted to 3000 nM; in assay [2], 2390 nM; in assay [3], 2410 nM; in assay [4], 3510 nM; in assay [5] it was 990 nM; in assay [6] it was 1150 nM. In addition, the result in assay [7] was inactive.
As to `CCCCCCCCCCCCCCCC(=O)N1CC[N+](CC)(Cc2ccccc2)CC1`, the GI50 in assay [1] was determined as 1760 nM; in assay [2], 920 nM; in assay [4], 1160 nM; in assay [5], 550 nM; in assay [6], 460 nM. Besides, the GI50 result in assay [3] was “inactive”.
Turning to `CCCCCCCCCCCCCCCCCC(=O)N1CC[N+](C)(C)CC1`, the GI50 in assay [1] is 2700 nM; in assay [2] it was 2740 nM; in assay [3], 810 nM; in assay [4] it was 1620 nM; in assay [5] it was 530 nM; in assay [6] it was 560 nM.
Take `C=CC[N+]1(CC)CCN(C(=O)CCCCCCCCCCCCCCC)CC1`: the concentration for 50% growth inhibition (GI50) in assay [1] is 880 nM; in assay [2], 500 nM; in assay [3], 1330 nM; in assay [4], 680 nM; in assay [5], 370 nM; in assay [6], 270 nM. Also, the outcome in assay [7] was Active.
